The nature of series [1]: Inhibition of TPA-induced EBV-early antigen activation in human Raji cells assessed as EA activation after 48 hrs. In kind it is cell-based, human gammaherpesvirus 4. A digest of the protocol:
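Raji cells (EBV genome-carrying, virus non-producer Burkitt's lymphoma line; RPMI-1640 with 10% FBS) were seeded at 1×10⁶/mL and held 48 h at 37 °C with n-butyric acid (4 mmol), TPA (32 pmol) and test agent at 1000, 500, 100 or 10 mol ratio/32 pmol TPA. EA-positive cells were scored by indirect immunofluorescence with NPC patient serum, counting ≥500 cells, in triplicate. Results are expressed relative to the butyrate+TPA control (100%), and IC50 is given as mol ratio/32 pmol TPA.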

Series [2] can be described thus: Cytotoxicity against human Raji cells assessed as cell viability at 1000 molar ratio by trypan blue staining method. In kind it is cell-based. The following applies: read-out: Activity. In short, it runs like this:
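Viability was measured by trypan blue staining of Raji cells after the 48 h, 37 °C EBV-EA induction run (n-butyric acid 4 mmol plus TPA 32 pmol), with compound at 1000 mol ratio/32 pmol TPA.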

The subject of series [3] is Mus musculus. Description: Inhibition of DMBA-induced/TPA-promoted carcinogenesis in ICR mouse assessed as reduction of mouse bearing papillomas at 85 nmol administered 1 hr before TPA treatment measured after 10 to 15 weeks. The series is classed as functional. A digest of the protocol:
(§1)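 In the two-stage mouse skin carcinogenesis model, DMBA was the initiator and TPA the promoter, and test agent was given at 85 nmol alongside DMBA/TPA. Papilloma-bearing mice (%), papillomas per mouse, and tumor length and width were followed through week 20 against a DMBA/TPA-only group.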

For series [4], the system named is Mus musculus. The experiment in a line: Inhibition of DMBA-induced/TPA-promoted carcinogenesis in ICR mouse assessed as reduction of mouse bearing papillomas at 85 nmol administered 1 hr before TPA treatment measured after 20 weeks. In kind it is functional. In short, it runs like this: as §1
The subject of series [5] is Mus musculus. Description: Inhibition of DMBA-induced/TPA-promoted carcinogenesis in ICR mouse assessed as reduction of mouse bearing papillomas number at 85 nmol administered 1 hr before TPA treatment measured after 20 weeks. In kind it is functional. A digest of the protocol:
as §1

Series [6] relates to Mus musculus. The experiment in a line: Inhibition of DMBA-induced/TPA-promoted carcinogenesis in ICR mouse assessed as reduction of mouse bearing papillomas length at 85 nmol administered 1 hr before TPA treatment measured after 20 weeks. The series is classed as functional. A digest of the protocol:
as §1

In series [7] the test system is Mus musculus. The experiment in a line: Inhibition of DMBA-induced/TPA-promoted carcinogenesis in ICR mouse assessed as reduction of mouse bearing papillomas width at 85 nmol administered 1 hr before TPA treatment measured after 20 weeks. In kind it is functional. A digest of the protocol:
as §1

The species entered for series [8] is Mus musculus. The experiment in a line: Toxicity in ICR mouse assessed as change in body weight. In kind it is organism-based. The following applies: in vivo.
For series [9], the species on record is Mus musculus. The experiment in a line: Toxicity in ICR mouse assessed as lesional damage. In kind it is organism-based. The following applies: in vivo.
Series [10] is filed under the species Mus musculus. Description: Toxicity in ICR mouse assessed as inflammation. The following applies: in vivo. In kind it is organism-based.

Calls of active or inactive are those of the source. No cut-off for these calls is given here.

19 compounds from ChEMBL document CHEMBL1165853, “Hybrids of 3alpha-methoxyserrat-14-en-21beta-ol (PJ-1) and 3beta-methoxyserrat-14-en-21beta-ol (PJ-2) and various anti-oxidants as cancer chemopreventive agents” (Eur J Med Chem, 2010) can be followed below.

With `COc1cc(/C=C/C(O)=C/C(O)/C=C/c2ccc(OC(=O)CCC(=O)O[C@@H]3CC[C@]4(C)[C@H]5CC[C@H]6[C@@](C)(CC[C@H]7C(C)(C)[C@@H](OC)CC[C@@]76C)CC5=CC[C@H]4C3(C)C)c(OC)c2)ccc1OC(=O)CCC(=O)O[C@@H]1CC[C@]2(C)[C@H]3CC[C@H]4[C@@](C)(CC[C@H]5C(C)(C)[C@@H](OC)CC[C@@]54C)CC3=CC[C@H]2C1(C)C` (stereo partly drawn), the IC50 in series [1] was 395 molar ratio. Besides, the viability at 1000 molar ratio in series [2] came out at 60%.

Turning to `CC1(C)CC[C@]2(C(=O)O)CC[C@]3(C)C(=CC[C@@H]4[C@@]5(C)CC[C@H](O)C(C)(C)[C@@H]5CC[C@]43C)[C@@H]2C1` [OLEANOLIC_ACID], the IC50 in series [1] was 449 molar ratio.

As for `CO[C@@H]1CC[C@@]2(C)[C@@H](CC[C@@]3(C)CC4=CC[C@H]5C(C)(C)[C@H](OC(=O)CCC(=O)Oc6ccc(-c7oc8cc(O)cc(O)c8c(=O)c7O)cc6O)CC[C@]5(C)[C@H]4CC[C@@H]32)C1(C)C`, the IC50 in series [1] stood at 350 molar ratio. Also, the viability at 1000 molar ratio in series [2] was 60%. The “inhibition (INH)” value in the series with Mus musculus [3] is on record as 26.6%; with Mus musculus [4] it was 73.3%. Besides, the inhibition result in the series on Mus musculus [5] is “Active”. In addition, the Activity in the series on Mus musculus [6] is 28 mm; with Mus musculus [7] it was 25 mm; in the series listed under Mus musculus [8], “Non-toxic”; in the series listed under Mus musculus [9] it was “Non-toxic”; in the series filed under Mus musculus [10], “Non-toxic”.

With `CO[C@H]1CC[C@@]2(C)[C@@H](CC[C@@]3(C)CC4=CC[C@H]5C(C)(C)[C@H](OC(=O)CCC(=O)Oc6coc(CO)cc6=O)CC[C@]5(C)[C@H]4CC[C@@H]32)C1(C)C`, the IC50 in series [1] is on record as 371 molar ratio. Besides, the viability at 1000 molar ratio in series [2] was 70%.

On to `COc1cc(/C=C/C(O)=C/C(O)/C=C/c2ccc(OC(=O)CC(=O)O[C@@H]3CC[C@]4(C)[C@H]5CC[C@H]6[C@@](C)(CC[C@H]7C(C)(C)[C@H](OC)CC[C@@]76C)CC5=CC[C@H]4C3(C)C)c(OC)c2)ccc1OC(=O)CC(=O)O[C@@H]1CC[C@]2(C)[C@H]3CC[C@H]4[C@@](C)(CC[C@H]5C(C)(C)[C@H](OC)CC[C@@]54C)CC3=CC[C@H]2C1(C)C` (stereo partly drawn), for which the IC50 in series [1] is on record as 335 molar ratio. Also, the viability at 1000 molar ratio in series [2] came out at 60%.

For the compound `CO[C@H]1CC[C@@]2(C)[C@@H](CC[C@@]3(C)CC4=CC[C@H]5C(C)(C)[C@H](OC(N)=O)CC[C@]5(C)[C@H]4CC[C@@H]32)C1(C)C`, the IC50 in series [1] is given as 470 molar ratio. The viability at 1000 molar ratio in series [2] is 60%.

For `COc1cc(/C=C/C(O)/C=C(O)/C=C/c2ccc(OC(=O)CCC(=O)O[C@@H]3CC[C@]4(C)[C@H]5CC[C@H]6[C@@](C)(CC[C@H]7C(C)(C)[C@H](OC)CC[C@@]76C)CC5=CC[C@H]4C3(C)C)c(OC)c2)ccc1O` (stereo partly drawn), in series [1], the IC50 is 393 molar ratio. Besides, the viability at 1000 molar ratio in [2] worked out at 60%.

On to `CO[C@H]1CC[C@@]2(C)[C@@H](CC[C@@]3(C)CC4=CC[C@H]5C(C)(C)[C@H](OC(=O)CCl)CC[C@]5(C)[C@H]4CC[C@@H]32)C1(C)C`, for which the IC50 in series [1] is given as 473 molar ratio. In series [2], the viability at 1000 molar ratio turned out to be 60%.

Turning to `CO[C@H]1CC[C@@]2(C)[C@@H](CC[C@@]3(C)CC4=CC[C@H]5C(C)(C)[C@H](OC(=O)Nc6ccccc6)CC[C@]5(C)[C@H]4CC[C@@H]32)C1(C)C`, the IC50 in [1] is 459 molar ratio. The viability at 1000 molar ratio in series [2] came to 60%.

As for `COc1cc(/C=C/C(O)/C=C(O)/C=C/c2ccc(OC(=O)CC(=O)O[C@@H]3CC[C@]4(C)[C@H]5CC[C@H]6[C@@](C)(CC[C@H]7C(C)(C)[C@@H](OC)CC[C@@]76C)CC5=CC[C@H]4C3(C)C)c(OC)c2)ccc1O` (stereo partly drawn), the IC50 in [1] was 358 molar ratio. In addition, the viability at 1000 molar ratio in series [2] amounted to 60%.

In the case of `CO[C@H]1CC[C@@]2(C)[C@@H](CC[C@@]3(C)CC4=CC[C@H]5C(C)(C)[C@H](OC(=S)Nc6ccccc6)CC[C@]5(C)[C@H]4CC[C@@H]32)C1(C)C`, the IC50 in series [1] came out at 460 molar ratio. Also, in series [2], the viability at 1000 molar ratio was 60%.

Regarding `CO[C@@H]1CC[C@@]2(C)[C@@H](CC[C@@]3(C)CC4=CC[C@H]5C(C)(C)[C@H](OC(=O)CCC(=O)Oc6coc(CO)cc6=O)CC[C@]5(C)[C@H]4CC[C@@H]32)C1(C)C`, the IC50 in series [1] worked out at 370 molar ratio. For the same compound, the viability at 1000 molar ratio in series [2] was 70%.

As to `COc1cc(/C=C/C(O)=C/C(O)/C=C/c2ccc(OC(=O)CCC(=O)O[C@@H]3CC[C@]4(C)[C@H]5CC[C@H]6[C@@](C)(CC[C@H]7C(C)(C)[C@H](OC)CC[C@@]76C)CC5=CC[C@H]4C3(C)C)c(OC)c2)ccc1OC(=O)CCC(=O)O[C@@H]1CC[C@]2(C)[C@H]3CC[C@H]4[C@@](C)(CC[C@H]5C(C)(C)[C@H](OC)CC[C@@]54C)CC3=CC[C@H]2C1(C)C` (stereo partly drawn), the IC50 in [1] stood at 462 molar ratio. In series [2], the viability at 1000 molar ratio was 60%.

With `COc1cc(/C=C/C(=O)CC(O)/C=C/c2ccc(OC(=O)CC(=O)O[C@@H]3CC[C@]4(C)[C@H]5CC[C@H]6[C@@](C)(CC[C@H]7C(C)(C)[C@@H](OC)CC[C@@]76C)CC5=CC[C@H]4C3(C)C)c(OC)c2)ccc1OC(=O)CC(=O)O[C@@H]1CC[C@]2(C)[C@H]3CC[C@H]4[C@@](C)(CC[C@H]5C(C)(C)[C@@H](OC)CC[C@@]54C)CC3=CC[C@H]2C1(C)C` (stereo partly drawn), the IC50 in series [1] is reported as 338 molar ratio. Also, the viability at 1000 molar ratio in [2] was found to be 60%.

For `CO[C@H]1CC[C@@]2(C)[C@@H](CC[C@@]3(C)CC4=CC[C@H]5C(C)(C)[C@H](OC(=O)CCC(=O)Oc6ccc(-c7oc8cc(O)cc(O)c8c(=O)c7O)cc6O)CC[C@]5(C)[C@H]4CC[C@@H]32)C1(C)C`, the IC50 in series [1] stood at 330 molar ratio. Besides, the viability at 1000 molar ratio in [2] came out at 60%. Further, the “inhibition (INH)” value in the series with Mus musculus [3] is 20%; in the series with Mus musculus [4] it was 86.6%. Moreover, the papillomas per mouse with Mus musculus [5] came out at 4.7 papillomas/mouse. Also, the Activity is 26 mm with Mus musculus [6]; 24 mm in the series on Mus musculus [7]; “Non-toxic” in the series listed under Mus musculus [8]; “Non-toxic” in the series filed under Mus musculus [9]; “Non-toxic” in the series listed under Mus musculus [10].

On to `CO[C@H]1CC[C@@]2(C)[C@@H](CC[C@@]3(C)CC4=CC[C@H]5C(C)(C)[C@H](OC(=O)Nc6ccccc6Cl)CC[C@]5(C)[C@H]4CC[C@@H]32)C1(C)C`, for which the IC50 in [1] was found to be 468 molar ratio. In addition, the viability at 1000 molar ratio in series [2] was 50%.

On to `COc1cc(/C=C/C(O)/C=C(O)/C=C/c2ccc(OC(=O)CCC(=O)O[C@@H]3CC[C@]4(C)[C@H]5CC[C@H]6[C@@](C)(CC[C@H]7C(C)(C)[C@@H](OC)CC[C@@]76C)CC5=CC[C@H]4C3(C)C)c(OC)c2)ccc1O` (stereo partly drawn), for which the IC50 in series [1] is given as 460 molar ratio. For the same compound, in series [2], the viability at 1000 molar ratio was 60%.

For the compound `COc1cc(/C=C/C(O)/C=C(O)/C=C/c2ccc(OC(=O)CC(=O)O[C@@H]3CC[C@]4(C)[C@H]5CC[C@H]6[C@@](C)(CC[C@H]7C(C)(C)[C@H](OC)CC[C@@]76C)CC5=CC[C@H]4C3(C)C)c(OC)c2)ccc1O` (stereo partly drawn), in series [1], the IC50 was 354 molar ratio. For the same compound, the viability at 1000 molar ratio in series [2] worked out at 60%.

With `CO[C@H]1CC[C@@]2(C)[C@@H](CC[C@@]3(C)CC4=CC[C@H]5C(C)(C)[C@H](OC(=O)NS(=O)(=O)c6ccc(C)cc6)CC[C@]5(C)[C@H]4CC[C@@H]32)C1(C)C`, the IC50 in series [1] was found to be 461 molar ratio. For the same compound, the viability at 1000 molar ratio in series [2] is 60%.
